Six compounds from ChEMBL document CHEMBL3124870, “Discovery and characterization of potent thiazoles versus methicillin- and vancomycin-resistant Staphylococcus aureus” (J Med Chem, 2014) can be followed below.

The test system of series [1] is Staphylococcus aureus. In words: Antibacterial activity against vancomycin-intermediate Staphylococcus aureus HIP07256 assessed as inhibition of visible growth by broth microdilution method. The series is classed as functional. Background: Broth dilution looks for growth in wells or tubes with falling amounts of substance.
Series [2] relates to Staphylococcus aureus. In words: Antibacterial activity against vancomycin-intermediate Staphylococcus aureus ATCC 700699 assessed as inhibition of visible growth by broth microdilution method. The series is classed as functional.
Series [3] has as its system Staphylococcus aureus. The series can be described thus: Antibacterial activity against methicillin-resistant Staphylococcus aureus USA800 assessed as inhibition of visible growth by broth microdilution method. The series is classed as functional.
Series [4] deals with Staphylococcus aureus. The series can be described thus: Antibacterial activity against methicillin-resistant Staphylococcus aureus USA100 assessed as inhibition of visible growth by broth microdilution method. The series is classed as functional.
A further series has as its system HeLa. In words: Cytotoxicity against human HeLa cells assessed as cell viability at 11 ug/ml by MTS assay. Type of series: cell-based. On the technique in general: Formazan colour is commonly taken as a measure of viable cells.
For series [5], the system named is Staphylococcus aureus. The series can be described thus: Antibacterial activity against methicillin-resistant Staphylococcus aureus USA500 assessed as inhibition of visible growth by broth microdilution method. Type of series: functional.
The test system of series [6] is Staphylococcus aureus. The series can be described thus: Antibacterial activity against vancomycin-resistant Staphylococcus aureus assessed as inhibition of visible growth by broth microdilution method. Type of series: functional.
Series [7] concerns Staphylococcus aureus. The series can be described thus: Antibacterial activity against vancomycin-intermediate Staphylococcus aureus LIM 3 assessed as inhibition of visible growth by broth microdilution method. Type of series: functional.
Series [8] concerns Staphylococcus aureus. The series can be described thus: Antibacterial activity against methicillin-resistant Staphylococcus aureus NRS108 assessed as inhibition of visible growth by broth microdilution method. Type of series: functional.
For series [9], the system named is Staphylococcus aureus. In words: Antibacterial activity against methicillin-resistant Staphylococcus aureus NRS107 assessed as inhibition of visible growth by broth microdilution method. Type of series: functional.
In series [10] the test system is Staphylococcus aureus. In words: Antibacterial activity against methicillin-resistant Staphylococcus aureus ATCC 43300 assessed as inhibition of visible growth by broth microdilution method. Type of series: functional.
Series [11] has as its system Staphylococcus aureus. The series can be described thus: Antibacterial activity against methicillin-resistant Staphylococcus aureus USA200 assessed as inhibition of visible growth by broth microdilution method. Type of series: functional.
Series [12] concerns Staphylococcus aureus. In words: Antibacterial activity against methicillin-resistant Staphylococcus aureus USA300 assessed as inhibition of visible growth by broth microdilution method. The series is classed as functional.
The test system of series [13] is Staphylococcus aureus. The series can be described thus: Antibacterial activity against methicillin-resistant Staphylococcus aureus NRS119 assessed as inhibition of visible growth by broth microdilution method. The series is classed as functional.
In series [14] the test system is Staphylococcus aureus. The series can be described thus: Antibacterial activity against methicillin-resistant Staphylococcus aureus USA1100 assessed as inhibition of visible growth by broth microdilution method. The series is classed as functional.
The test system of series [15] is Staphylococcus aureus. In words: Antibacterial activity against methicillin-resistant Staphylococcus aureus USA400 assessed as inhibition of visible growth by broth microdilution method. The series is classed as functional.
Series [16] deals with Staphylococcus aureus. The series can be described thus: Antibacterial activity against methicillin-resistant Staphylococcus aureus NRS194 assessed as inhibition of visible growth by broth microdilution method. The series is classed as functional.
The subject of series [17] is Staphylococcus aureus. In words: Antibacterial activity against methicillin-resistant Staphylococcus aureus USA700 assessed as inhibition of visible growth by broth microdilution method. The series is classed as functional.
The subject of series [18] is Staphylococcus aureus. The series can be described thus: Antibacterial activity against methicillin-resistant Staphylococcus aureus USA1000 assessed as inhibition of visible growth by broth microdilution method. The series is classed as functional.
The test system of series [19] is Staphylococcus aureus. The series can be described thus: Bactericidal activity against methicillin-resistant Staphylococcus aureus USA300 assessed as time required to complete elimination of bacteria by 3-log10 by time-kill assay. Type of series: functional. The procedure, abridged: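 Viable counts (CFU) followed over a 12-hour window; endpoint is a 3-log10 fall in CFU.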

A short description of series [20]: Aqueous solubility of compound in phosphate buffer assessed as solubility limit after 2 hrs by turbidity analysis. Type of series: physicochemical.

Converted amounts (≈) assume the structure as drawn.

Take `C/C(=N\NC(=N)N)c1sc(-c2ccc(C(C)(C)C)cc2)nc1C`: the MIC (commonly the lowest concentration that inhibits growth of the organism) with Staphylococcus aureus [1] was determined as 1.9 mg/L (≈ 5.77 µM); in the series on Staphylococcus aureus [2] it was 1.6 mg/L (≈ 4.86 µM); in the series on Staphylococcus aureus [3] it was 1.3 mg/L (≈ 3.95 µM); in the series with Staphylococcus aureus [4], 1.3 mg/L (≈ 3.95 µM); with Staphylococcus aureus [5], 1.3 mg/L (≈ 3.95 µM); in the series on Staphylococcus aureus [6], 1.6 mg/L (≈ 4.86 µM). In addition, the MIC with Staphylococcus aureus [7] is 1.6 mg/L (≈ 4.86 µM); with Staphylococcus aureus [8], 1.9 mg/L (≈ 5.77 µM); in the series with Staphylococcus aureus [9] it was 1 mg/L (≈ 3.04 µM); with Staphylococcus aureus [10], 1.9 mg/L (≈ 5.77 µM); in the series with Staphylococcus aureus [11], 2.6 mg/L (≈ 7.89 µM); with Staphylococcus aureus [12], 1.3 mg/L (≈ 3.95 µM). Besides, the MIC in the series on Staphylococcus aureus [13] came out at 1.9 mg/L (≈ 5.77 µM); in the series on Staphylococcus aureus [14], 1.9 mg/L (≈ 5.77 µM); with Staphylococcus aureus [15] it was 1.9 mg/L (≈ 5.77 µM); in the series with Staphylococcus aureus [16] it was 2.6 mg/L (≈ 7.89 µM). Also, in the series with HeLa, the Activity entry is on record as “Non-toxic”.
For `C/C(=N\NC(=N)N)c1sc(-c2ccc3ccccc3c2)nc1C`, the MIC in the series with Staphylococcus aureus [17] stood at 2.6 mg/L (≈ 8.04 µM); with Staphylococcus aureus [1] it was 2.6 mg/L (≈ 8.04 µM); in the series with Staphylococcus aureus [2], 3.2 mg/L (≈ 9.89 µM); in the series on Staphylococcus aureus [5], 2.6 mg/L (≈ 8.04 µM); in the series on Staphylococcus aureus [8], 1.9 mg/L (≈ 5.87 µM); in the series on Staphylococcus aureus [9] it was 1.9 mg/L (≈ 5.87 µM). Further, the MIC in the series on Staphylococcus aureus [10] is 3.8 mg/L (≈ 11.7 µM); with Staphylococcus aureus [11] it was 2.6 mg/L (≈ 8.04 µM); in the series with Staphylococcus aureus [13], 3.8 mg/L (≈ 11.7 µM); in the series with Staphylococcus aureus [16] it was 1.9 mg/L (≈ 5.87 µM). For the same compound, the Activity result in the series with HeLa is on record as “Non-toxic”.
As to `C/C(=N\NC(=N)N)c1sc(-c2ccc(C3=CCCCC3)cc2)nc1C`, the MIC in the series on Staphylococcus aureus [17] was determined as 1.2 mg/L (≈ 3.39 µM); with Staphylococcus aureus [1], 0.8 mg/L (≈ 2.26 µM); with Staphylococcus aureus [2], 0.5 mg/L (≈ 1.41 µM); in the series on Staphylococcus aureus [3], 0.8 mg/L (≈ 2.26 µM); in the series on Staphylococcus aureus [4], 1 mg/L (≈ 2.83 µM); in the series on Staphylococcus aureus [5] it was 1 mg/L (≈ 2.83 µM). Moreover, the MIC is 1.2 mg/L (≈ 3.39 µM) in the series with Staphylococcus aureus [6]; 0.8 mg/L (≈ 2.26 µM) in the series on Staphylococcus aureus [7]; 0.8 mg/L (≈ 2.26 µM) in the series on Staphylococcus aureus [18]; 1.7 mg/L (≈ 4.81 µM) with Staphylococcus aureus [8]; 0.6 mg/L (≈ 1.7 µM) in the series on Staphylococcus aureus [9]; 1.2 mg/L (≈ 3.39 µM) in the series on Staphylococcus aureus [10]. Moreover, the MIC in the series with Staphylococcus aureus [11] stood at 1 mg/L (≈ 2.83 µM); with Staphylococcus aureus [12], 1.2 mg/L (≈ 3.39 µM); with Staphylococcus aureus [13], 0.6 mg/L (≈ 1.7 µM); with Staphylococcus aureus [16] it was 0.8 mg/L (≈ 2.26 µM). Besides, in the series with HeLa, the Activity result is reported as “Non-toxic”.
For the compound `C/C(=N\NC(=N)N)c1sc(-c2ccc(C3CCCCC3)cc2)nc1C`, the MIC is 1.5 mg/L (≈ 4.22 µM) in the series on Staphylococcus aureus [17]; 0.7 mg/L (≈ 1.97 µM) in the series with Staphylococcus aureus [1]; 0.7 mg/L (≈ 1.97 µM) with Staphylococcus aureus [2]; 0.7 mg/L (≈ 1.97 µM) in the series on Staphylococcus aureus [3]; 0.7 mg/L (≈ 1.97 µM) in the series with Staphylococcus aureus [4]; 0.9 mg/L (≈ 2.53 µM) with Staphylococcus aureus [5]. Moreover, the MIC was found to be 1.5 mg/L (≈ 4.22 µM) with Staphylococcus aureus [6]; 0.5 mg/L (≈ 1.41 µM) with Staphylococcus aureus [7]; 0.9 mg/L (≈ 2.53 µM) in the series on Staphylococcus aureus [18]; 1.5 mg/L (≈ 4.22 µM) in the series on Staphylococcus aureus [8]; 0.6 mg/L (≈ 1.69 µM) with Staphylococcus aureus [9]; 1.5 mg/L (≈ 4.22 µM) in the series on Staphylococcus aureus [10]. Moreover, the MIC in the series with Staphylococcus aureus [11] stood at 1.2 mg/L (≈ 3.38 µM); with Staphylococcus aureus [12], 0.7 mg/L (≈ 1.97 µM); with Staphylococcus aureus [13], 0.7 mg/L (≈ 1.97 µM); in the series with Staphylococcus aureus [14], 0.7 mg/L (≈ 1.97 µM); in the series on Staphylococcus aureus [15], 0.7 mg/L (≈ 1.97 µM); in the series with Staphylococcus aureus [16], 0.7 mg/L (≈ 1.97 µM). In the series on HeLa, the Activity result is “Non-toxic”. For the same compound, the Time in the series on Staphylococcus aureus [19] was 6 h.
On to `COC(=O)[C@H]1[C@H]2C[C@@H]3c4[nH]c5cc(OC)ccc5c4CCN3C[C@H]2C[C@@H](OC(=O)c2cc(OC)c(OC)c(OC)c2)[C@@H]1OC` [RESERPINE], for which, in series [20], the kinetic solubility (in general, the concentration staying in solution when a stock, usually in DMSO, is diluted into the medium) at 2 h is 31.3 µM (≈ 19.1 µg/mL).
As for `CN[C@H](CC(C)C)C(=O)N[C@H]1C(=O)N[C@@H](CC(N)=O)C(=O)N[C@H]2C(=O)N[C@H]3C(=O)N[C@H](C(=O)N[C@H](C(=O)O)c4cc(O)cc(O)c4-c4cc3ccc4O)[C@H](O)c3ccc(c(Cl)c3)Oc3cc2cc(c3O[C@@H]2O[C@H](CO)[C@@H](O)[C@H](O)[C@H]2O[C@H]2C[C@](C)(N)[C@H](O)[C@H](C)O2)Oc2ccc(cc2Cl)[C@H]1O` [VANCOMYCIN], the Time in the series with Staphylococcus aureus [19] came out at 12 h. The MIC with Staphylococcus aureus [11] amounted to 0.4 mg/L (≈ 0.276 µM).
